Data from ChEMBL document CHEMBL4680079, “Discovery of a Quinoline-4-carboxamide Derivative with a Novel Mechanism of Action, Multistage Antimalarial Activity, and Potent in Vivo Efficacy” (J Med Chem, 2016).
Values after ≈ are worked out from the molar mass of the structure shown.

How the values were obtained:
[1] = Kinetic aqueous solubility of the compound by laser nephelometry; type: physicochemical; conditions: read-out: Kinetic_solubility
Summary of the method: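 Kinetic solubility measured by laser nephelometry. DMSO serial dilutions diluted into water to give final 100–5 μg/mL at 1.0% DMSO. Read immediately, in triplicate aliquots.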

[2] = Protein binding in CD1 mouse plasma measured after 5 hr by UPLC-MS/MS analysis based equilibrium dialysis method; type: ADME, cell-free; conditions: mouse, 5 h
Summary of the method: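 Equilibrium dialysis of female CD1 mouse plasma spiked at 10 μg/mL (12-14 kDa membrane) against isotonic buffer for 5 h at ~37°C with shaking. Unbound fraction taken as the buffer/plasma peak-area ratio by UPLC-MS/MS. n=6 replicates, run in triplicate.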

[3] = Intrinsic clearance in CD1 mouse liver microsomes at 0.5 uM in presence of NADPH incubated upto 30 mins by UPLC-MS/MS analysis; type: ADME, Microsome; conditions: 0.5 h
Summary of the method: (§1)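 Compound at 0.5 μM incubated with female CD1 mouse, male Sprague-Dawley rat or pooled human liver microsomes (0.5 mg/mL, 50 mM potassium phosphate, pH 7.4). Reaction started with excess NADPH. Samples taken at 0-30 min, quenched in acetonitrile, analysed by UPLC-MS/MS. Verapamil used as control, single time course.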

MRC5 = assay: Antiproliferative activity against human MRC5 cells assessed as reduction in cell viability after 68 hrs by resazurin dye based fluorescence assay; conditions: MRC5, 68 h
Summary of the method: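 MRC-5 fibroblasts plated overnight as monolayers, exposed to compound pre-diluted in MEM for 68 h. Resazurin then added (final 50 μM) for 3 h, fluorescence read at ex 528/em 590 nm. Signal converted to % inhibition against high- and no-inhibition controls. Plates accepted at Z' > 0.5.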

Plasmodium falciparum [4] = assay: Antiplasmodial activity against chloroquine-sensitive Plasmodium falciparum 3D7 infected in human red blood cells assessed as growth inhibition by SYBR Green fluorescence assay; type: functional, organism-based, RBC; conditions: 3D7, Erythrocyte
Summary of the method: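 P. falciparum 3D7 grown in 5% human red cells in RPMI 1640 (pH 7.3) with 0.5% Albumax II, hypoxanthine and gentamicin at 37°C under 1% O₂/3% CO₂. Growth measured by SYBR green fluorescence (ex 485/em 528 nm), with mefloquine as assay control. EC50 calculated.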

Plasmodium falciparum [5] = assay: Antiplasmodial activity against late stage (IV/V) Plasmodium falciparum NF54 gametocytes transfected with GFP-LUC assessed as growth inhibition incubated for 72 hrs by mitotracker Red-CMXROS dye based fluorescence microscopic analysis; type: functional, organism-based; conditions: NF54, 72 h
Summary of the method: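 NF54 pfs16-LUC-GFP stage IV–V gametocytes (10% parasitaemia, 0.1% haematocrit) exposed to compound in 0.4% DMSO, three concentrations per log, for 72 h at 37°C under 5% CO2/5% O2/90% N2. MitoTracker Red CM-H2Xros then added for 16 h and viable gametocytes counted by imaging.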

[6] = Permeability of the compound at 10 uM incubated for 5 hrs by UPLC-MS/MS analysis based PAMPA method; type: ADME; conditions: read-out: permeability
Summary of the method: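 PAMPA run on a lipid-oil-lipid tri-layer filter at pH 7.4. Compound at 10 μM in PBS (DMSO ≤5%) in donor wells, PBS in acceptor wells, kept 5 h at room temperature. Both compartments quantified by UPLC-MS/MS. Data accepted only when recovery exceeded 70%.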

Plasmodium berghei [7] = assay: Antiplasmodial activity against Plasmodium berghei ANKA infected in NMRI mouse assessed as reduction in parasitemia at 1 mg/kg, po QD for 4 days; type: functional; design: scale not given: the % may be the effect or the level left; conditions: time 4 day
Summary of the method: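 Female NMRI mice (n=3 per group, randomized, not blinded) infected with GFP-transfected P. berghei ANKA. Oral dosing once daily for 4 days in 10% DMSO/40% PEG400/50% water or HPMC suspension vehicle. Parasitaemia measured by flow cytometry on blood collected 96 h after infection. Mice watched for toxicity over 4 h post-dose each day.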

[8] = Intrinsic clearance in human liver microsomes at 0.5 uM in presence of NADPH incubated upto 30 mins by UPLC-MS/MS analysis; type: ADME, Microsome; conditions: 0.5 h; summary of the method: as §1
[9] = Intrinsic clearance in Sprague-Dawley rat liver microsomes at 0.5 uM in presence of NADPH incubated upto 30 mins by UPLC-MS/MS analysis; type: ADME, Microsome; conditions: 0.5 h; summary of the method: as §1
Plasmodium berghei [10] = assay: Antiplasmodial activity against Plasmodium berghei ANKA infected in NMRI mouse assessed as survival days at 1 mg/kg, po QD for 4 days; type: functional; conditions: time 4 day
[11] = molecular target: Voltage-gated inwardly rectifying potassium channel KCNH2 (Homo sapiens, UniProt Q12809); assay: Inhibition of human ERG by IonWorks patch-clamp electrophysiology method
Summary of the method: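 hERG K⁺ channel inhibition measured by IonWorks patch-clamp electrophysiology. Eight-point concentration-response curves made from 3-fold serial dilutions down from the maximum final assay concentration. Each curve generated on 2 occasions.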

Plasmodium berghei [12] = assay: Antiplasmodial activity against Plasmodium berghei ookinete form assessed as growth inhibition incubated for 22 hrs by GFP-based fluorescence microscopic analysis; type: functional, organism-based

Chain of Voltage-gated inwardly rectifying potassium channel KCNH2 (Q12809 whole entry): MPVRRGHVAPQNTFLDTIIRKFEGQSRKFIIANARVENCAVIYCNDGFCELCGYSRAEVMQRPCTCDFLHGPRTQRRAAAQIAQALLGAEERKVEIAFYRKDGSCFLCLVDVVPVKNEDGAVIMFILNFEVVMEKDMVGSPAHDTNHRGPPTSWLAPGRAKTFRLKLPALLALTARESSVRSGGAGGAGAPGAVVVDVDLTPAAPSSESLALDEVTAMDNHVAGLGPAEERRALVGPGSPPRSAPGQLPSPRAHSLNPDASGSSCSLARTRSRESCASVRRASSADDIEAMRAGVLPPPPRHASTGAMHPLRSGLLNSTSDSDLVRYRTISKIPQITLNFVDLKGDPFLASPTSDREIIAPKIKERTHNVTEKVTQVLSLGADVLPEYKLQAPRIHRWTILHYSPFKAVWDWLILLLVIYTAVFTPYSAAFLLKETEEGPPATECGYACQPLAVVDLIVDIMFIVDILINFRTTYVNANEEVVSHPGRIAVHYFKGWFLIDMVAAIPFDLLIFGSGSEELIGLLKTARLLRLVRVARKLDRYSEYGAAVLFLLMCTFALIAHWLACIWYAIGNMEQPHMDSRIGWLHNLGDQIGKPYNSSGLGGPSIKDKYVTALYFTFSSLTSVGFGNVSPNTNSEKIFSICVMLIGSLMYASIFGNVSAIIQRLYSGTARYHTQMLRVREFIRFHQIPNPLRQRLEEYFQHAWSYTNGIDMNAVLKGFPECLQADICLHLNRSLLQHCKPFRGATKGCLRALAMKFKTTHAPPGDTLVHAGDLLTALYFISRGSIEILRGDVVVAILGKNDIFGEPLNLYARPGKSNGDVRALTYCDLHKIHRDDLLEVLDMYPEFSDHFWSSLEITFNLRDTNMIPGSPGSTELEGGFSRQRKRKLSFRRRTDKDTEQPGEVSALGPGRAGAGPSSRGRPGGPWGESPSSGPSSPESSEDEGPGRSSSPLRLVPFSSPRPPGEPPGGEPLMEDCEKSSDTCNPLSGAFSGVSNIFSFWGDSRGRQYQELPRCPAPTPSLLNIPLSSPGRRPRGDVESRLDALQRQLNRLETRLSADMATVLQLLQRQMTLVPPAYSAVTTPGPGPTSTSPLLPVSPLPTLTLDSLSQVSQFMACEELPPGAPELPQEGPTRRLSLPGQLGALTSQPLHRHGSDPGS

Structure (SMILES) | solubility kinetic [1] | CLH [3] | EC50 (MRC5) | EC50 (Plasmodium falciparum [4]) | also measured
O=C(NCCN1CCCC1)c1cc(-c2ccc(CN3CCOCC3)cc2Cl)nc2ccc(F)cc12 | > 201 µM | 0.5 mL/min/g | > 50 µM | 0.003 µM | PPB [2]: 56%
CN(C)c1ccc(-c2cc(C(=O)NCCN3CCCC3)c3cc(F)ccc3n2)cc1 |  |  | 10 µM | 0.81 µM | 
Cc1ccc(-c2cc(C(=O)Nc3cccnc3)c3cc(Br)ccc3n2)cc1 | 39 µM (≈ 16.3 µg/mL) | 5.3 mL/min/g | 21 µM | 0.12 µM | 
O=C(NCCN1CCCC1)c1cc(-c2cccc(CN3CCOCC3)c2)nc2ccc(F)cc12 |  |  |  | 11 µM | 
Cc1ccc(-c2cc(C(=O)NCCCN(C)C)c3cc(Cl)ccc3n2)cc1 | 262 µM (≈ 100 µg/mL) | 1.1 mL/min/g | 6 µM | 6.7 µM | 
Cc1ccc(-c2cc(C(=O)NCCN3CCCC3)c3cc(Cl)ccc3n2)cc1 | 13 µM (≈ 5.12 µg/mL) | 2.1 mL/min/g | 7 µM | 0.44 µM | 
Cc1ccc(-c2cc(C(=O)NCCN3CCCCC3)c3cc(Cl)ccc3n2)cc1 |  |  | 7 µM | 0.32 µM | 
COc1ccc2nc3cc(Cl)ccc3c(Nc3cc(CN4CCCC4)c(O)c(CN4CCCC4)c3)c2n1 [PYRONARIDINE] |  |  |  |  | EC50 (Plasmodium falciparum [5]): 3.11 µM
O=C(NCCN1CCC(F)CC1)c1cc(NCCCN2CCOCC2)nc2ccc(F)cc12 |  |  |  | 0.9 µM | Papp at 5 h, 10 µM [6]: 5.8 ×10⁻⁶ cm/s
O=C(NCCN1CCCC1)c1cc(-c2ccc(CN3CCCC3=O)cc2)nc2ccc(F)cc12 | > 217 µM | 2 mL/min/g |  | 0.007 µM | Activity (Plasmodium berghei [7]): <40%; CLH [8]: 2 mL/min/g; Papp at 5 h, 10 µM [6]: 4.9 ×10⁻⁶ cm/s; CLH [9]: 0.6 mL/min/g
Cc1ccc(-c2cc(C(=O)NCCN3CCOCC3)c3cc(Cl)ccc3n2)cc1 | 12 µM (≈ 4.92 µg/mL) | 11 mL/min/g | 26 µM | 3.6 µM | 
O=C(NCCN1CCCC1)c1cc(N2CCC(N3CCOCC3)CC2)nc2ccc(Cl)cc12 | 210 µM (≈ 99.1 µg/mL) | 2.3 mL/min/g | 13 µM | 0.15 µM | 
C[C@@H]1CC[C@H]2[C@@H](C)C(=O)O[C@@H]3O[C@@]4(C)CC[C@@H]1[C@]32OO4 [ARTEMISININ] |  |  |  |  | EC50 (Plasmodium falciparum [5]): 0.0008 µM
O=C(NCCN1CCC(F)(F)CC1)c1cc(NCCCN2CCOCC2)nc2ccc(F)cc12 |  |  |  | 15 µM | Papp at 5 h, 10 µM [6]: 9.4 ×10⁻⁶ cm/s
Cc1ccc(-c2cc(C(=O)NCCN3CCN(C)CC3)c3cc(Cl)ccc3n2)cc1 |  |  | 8 µM | 3.3 µM | 
O=C(NCCN1CCCC1)c1cc(-c2ccc(CN3CCS(=O)(=O)CC3)cc2)nc2ccc(F)cc12 | 171 µM (≈ 87.3 µg/mL) | < 0.5 mL/min/g | 41 µM | 0.0006 µM | Survival (Plasmodium berghei [10]): 7 days; Activity (Plasmodium berghei [7]): 99%; Papp at 5 h, 10 µM [6]: 1.4 ×10⁻⁶ cm/s; CLH [9]: 0.8 mL/min/g
Cc1ccc(-c2cc(C(=O)Nc3cccnc3)c3ccccc3n2)cc1 |  |  | > 50 µM | 0.99 µM | 
O=C(NCCN1CCCC1)c1cc(-c2ccc(C(=O)N3CCOCC3)cc2)nc2ccc(F)cc12 |  |  | > 50 µM | 0.14 µM | 
COc1cc(C)c2c(Oc3cccc(C(F)(F)F)c3)c(OC)cc(NC(C)CCCN)c2n1 (stereo not drawn) [TAFENOQUINE] |  |  |  |  | EC50 (Plasmodium falciparum [5]): 5.25 µM

Structure (SMILES) | solubility kinetic [1] | CLH [3] | EC50 (MRC5) | EC50 (Plasmodium falciparum [4]) | also measured
Cc1ccc(-c2cc(C(=O)NCCN(C)C)c3cc(Cl)ccc3n2)cc1 |  |  | 9 µM | 1.2 µM | 
Cc1ccc(-c2cc(C(=O)NCCN3CCCC3)c3cc(F)ccc3n2)cc1 | 180 µM (≈ 67.9 µg/mL) | 3.4 mL/min/g | 9 µM | 0.7 µM | 
O=C(NCCN1CCC(F)(F)C1)c1cc(NCCCN2CCOCC2)nc2ccc(F)cc12 |  |  |  | 18 µM | Papp at 5 h, 10 µM [6]: 8.9 ×10⁻⁶ cm/s
O=C(NCCN1CCCC1)c1cc(-c2ccc(N3CCOCC3)cc2)nc2ccc(F)cc12 |  |  | 17 µM | 0.6 µM | 
Cc1ccc(-c2cc(C(=O)Nc3cccnc3)c3cc(F)ccc3n2)cc1 | 36 µM (≈ 12.9 µg/mL) | 8.6 mL/min/g | 50 µM | 0.35 µM | 
O=C(NCCN1CCCC1)c1cc(NCCN2CCOCC2)nc2ccc(F)cc12 |  |  | 50 µM | 0.19 µM | 
O=C(NCCN1CCCC(F)(F)C1)c1cc(NCCCN2CCOCC2)nc2ccc(F)cc12 |  |  |  | 36 µM | Papp at 5 h, 10 µM [6]: 12 ×10⁻⁶ cm/s
O=C(NCCN1CCCC1)c1cc(N2CCn3ccnc3C2)nc2ccc(F)cc12 |  |  | > 50 µM | 5.8 µM | 
O=C(NCCN1CCOCC1)c1cc(NCCCN2CCOCC2)nc2ccc(F)cc12 |  |  |  | 2.5 µM | Papp at 5 h, 10 µM [6]: 2.4 ×10⁻⁶ cm/s
O=C(NCCN1CCCC1)c1cc(-c2ccc(S(=O)(=O)N3CCOCC3)cc2)nc2ccc(F)cc12 | 109 µM (≈ 55.9 µg/mL) | 1.9 mL/min/g | 21 µM | 0.004 µM | EC50 (Plasmodium falciparum [5]): 0.152 µM; IC50 [11]: 11 µM; PPB [2]: 75%; EC50 (Plasmodium berghei [12]): 0.015 µM; Papp at 5 h, 10 µM [6]: 2.9 ×10⁻⁶ cm/s
O=C(NCCN1CCCC1)c1cc(NCCN2CCCCC2)nc2ccc(F)cc12 |  |  | 19 µM | 8.9 µM | 
CN1CCN(c2cc(C(=O)NCCN3CCCC3)c3cc(F)ccc3n2)CC1 |  |  | 20 µM | 34 µM | 
O=C(NCCN1CCCC1)c1cc(-c2ccc(CN3CCOCC3)c(F)c2)nc2ccc(F)cc12 | > 208 µM | 1 mL/min/g | 19 µM | 0.0006 µM | Survival (Plasmodium berghei [10]): 11 days; Activity (Plasmodium berghei [7]): 99.8%; Papp at 5 h, 10 µM [6]: 6.3 ×10⁻⁶ cm/s
Cc1cc(Nc2cc(C(=O)NCCN3CCCC3)c3cc(F)ccc3n2)on1 |  |  | > 50 µM | > 50 µM | 
O=C(NCCN1CCCC1)c1cc(NCCC2CCOCC2)nc2ccc(F)cc12 |  |  | > 50 µM | 0.002 µM | 
Cc1ccc(-c2cc(C(=O)Nc3cccnc3)c3cc(Cl)ccc3n2)cc1 |  |  | 21 µM | 0.29 µM | 
O=C(NCCN1CCCC1)c1cc(N2CCC(N3CCOCC3)CC2)nc2ccc(F)cc12 | 220 µM (≈ 100 µg/mL) | 0.5 mL/min/g | 25 µM | 0.68 µM | 
O=C(NCCN1CCOCC1)c1cc(-c2ccc(CN3CCOCC3)cc2)nc2ccc(F)cc12 | > 210 µM | < 0.5 mL/min/g |  | 0.012 µM | 
